Source: ChEMBL document CHEMBL3124905, “Isothiocoumarin-3-carboxylic acid derivatives: synthesis, anticancer and antitrypanosomal activity evaluation” (Eur J Med Chem, 2014)
Each block holds one compound with its values, some of them ahead of it.

Experiments:
Type in all cases: functional
SK-MEL-5 = experiment: Growth inhibition of human SK-MEL-5 cells after 48 hrs by SRB assay; conditions: SK-MEL-5, 48 h
Summary of the method: (§1)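 NCI five-dose assay against the ~60-cell-line panel (nine cancer types). Tenfold dilutions from 10−4 to 10−8 M were used with continuous 48-h exposure and SRB absorbance readout. Percent growth was computed from time-zero, control and treated absorbances. GI50 is the concentration giving 50% lower net protein increase than controls. Values not reached are reported as beyond the tested range.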

IGROV-1 = experiment: Growth inhibition of human IGROV1 cells after 48 hrs by SRB assay; conditions: IGROV-1, 48 h; summary of the method: as §1
NCI/ADR-RES = experiment: Growth inhibition of human NCI/ADR-RES cells after 48 hrs by SRB assay; conditions: for TGI: read-out: pTGI (converted); summary of the method: as §1
[1] = Growth inhibition of human EKVX cells after 48 hrs by SRB assay; summary of the method: as §1
BT-549 = experiment: Growth inhibition of human BT549 cells after 48 hrs by SRB assay; conditions: BT-549, 48 h; summary of the method: as §1
MCF7 = experiment: Anticancer activity against human MCF7 cells assessed as cell growth at 100 uM after 48 hrs by SRB assay; conditions: MCF7, 48 h, read-out: Activity
Summary of the method: (§2)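 NCI one-dose primary screen on a three-line panel (breast MCF7, lung NCI-H460, CNS SF-268). Cells were inoculated and preincubated 24–48 h, then exposed to a single concentration of 10−4 M for 48 h. The endpoint was sulforhodamine B protein staining, and results are expressed as percent growth relative to untreated control cells. Negative values denote cytotoxicity.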

[2] = Growth inhibition of human UACC257 cells after 48 hrs by SRB assay; conditions: UACC-257, 48 h
Summary of the method: (§3)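 NCI ~60-cell-line five-dose screen. Cells were preincubated 24-48 h, then given compound at 10-fold dilutions from 10^-4 to 10^-8 M with 48 h continuous exposure. SRB protein stain was read by absorbance at time zero, in untreated control and with drug. GI50 was derived from [(Ti-Tz)/(C-Tz)]x100=50, TGI from Ti=Tz, and LC50 from [(Ti-Tz)/Tz]x100=-50.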

SF-268 = experiment: Anticancer activity against human SF268 cells assessed as cell growth at 100 uM after 48 hrs by SRB assay; conditions: SF-268, 48 h, read-out: Activity; summary of the method: as §2
[3] = Growth inhibition of human RXF393 cells after 48 hrs by SRB assay; conditions: RXF 393, 48 h; for TGI: read-out: pTGI (converted); summary of the method: as §1
NCI-H460 = experiment: Anticancer activity against human NCI-H460 cells assessed as cell growth at 100 uM after 48 hrs by SRB assay; conditions: NCI-H460, 48 h, read-out: Activity; summary of the method: as §2
[4] = Growth inhibition of human SNB cells after 48 hrs by SRB assay; summary of the method: as §1
[5] = Growth inhibition of human HOP92 cells after 48 hrs by SRB assay; conditions: HOP-92, 48 h; summary of the method: as §1
[6] = Growth inhibition of human […] cells after 48 hrs by SRB assay; summary of the method: as §1
UACC-62 = experiment: Growth inhibition of human UACC62 cells after 48 hrs by SRB assay; conditions: UACC-62, 48 h; summary of the method: as §3
SF-295 = experiment: Growth inhibition of human SF295 cells after 48 hrs by SRB assay; conditions: SF-295, 48 h; summary of the method: as §1
NCI-H522 = experiment: Growth inhibition of human NCI-H522 cells after 48 hrs by SRB assay; conditions: NCI-H522, 48 h; summary of the method: as §1
OVCAR-8 = experiment: Growth inhibition of human OVCAR8 cells after 48 hrs by SRB assay; conditions: OVCAR-8, 48 h; summary of the method: as §1
HCT-116 = experiment: Growth inhibition of human HCT116 cells after 48 hrs by SRB assay; conditions: HCT-116, 48 h; summary of the method: as §1
[7] = Growth inhibition of human OVCAR5 cells after 48 hrs by SRB assay; conditions: OVCAR-5, 48 h; summary of the method: as §1
786-0 = experiment: Growth inhibition of human 786-0 cells after 48 hrs by SRB assay; conditions: 786-0, 48 h; summary of the method: as §1
A549 = experiment: Growth inhibition of human A549/ATCC cells after 48 hrs by SRB assay; conditions: A549, 48 h; summary of the method: as §1
TK-10 = experiment: Growth inhibition of human TK10 cells after 48 hrs by SRB assay; conditions: TK-10, 48 h; summary of the method: as §3
[8] = Growth inhibition of human HCC2998 cells after 48 hrs by SRB assay; conditions: HCC 2998, 48 h; summary of the method: as §1
U-251 = experiment: Growth inhibition of human U251 cells after 48 hrs by SRB assay; conditions: U-251, 48 h; summary of the method: as §3
ACHN = experiment: Growth inhibition of human ACHN cells after 48 hrs by SRB assay; summary of the method: as §1

- GI50 (SK-MEL-5): 24.5 µM
- GI50 (BT-549): 24.5 µM
SMILES: CC(C)OC(=O)c1cc2ccccc2c(=O)s1
- TGI (SK-MEL-5; read-out: pTGI (converted)): 49 µM
- GI50 (IGROV-1): 20.9 µM
- TGI (IGROV-1; read-out: pTGI): > 100 µM
- GI50 (NCI/ADR-RES): 26.9 µM
- TGI (NCI/ADR-RES): 69.2 µM
- GI50 [1]: 19.1 µM
- TGI ([1]; read-out: pTGI (converted)): 52.5 µM
- TGI (BT-549; read-out: pTGI (converted)): 63.1 µM
- growth at 100 µM (MCF7): 87%
- GI50 [2]: 19.5 µM
- TGI ([2]; read-out: pTGI (converted)): 66.1 µM
- growth at 100 µM (SF-268): 69%
- GI50 [3]: 15.1 µM
- TGI [3]: 67.6 µM
- growth at 100 µM (NCI-H460): 13%

SMILES: COc1ccc2cc(C(=O)OC(C)C)sc(=O)c2c1OC
- GI50 [4]: 23.4 µM
- TGI ([4]; read-out: pTGI (converted)): 53.7 µM
- GI50 [5]: 28.8 µM
- TGI ([5]; read-out: pTGI (converted)): 85.1 µM
- GI50 [3]: 20 µM
- TGI [3]: 45.7 µM

- GI50 (NCI-H522): 18.2 µM
- GI50 (OVCAR-8): 12.3 µM
- GI50 (HCT-116): 14.1 µM
- GI50 (786-0): 11.5 µM
- GI50 (A549): 18.6 µM
- GI50 (U-251): 5.5 µM
- GI50 (ACHN): 7.08 µM
SMILES: COc1ccc2cc(C(=O)Nc3ccc(F)cc3)sc(=O)c2c1OC
- GI50 [6]: 6.76 µM
- TGI ([6]; read-out: pTGI (converted)): 22.9 µM
- GI50 (UACC-62): 19.5 µM
- TGI (UACC-62; read-out: pTGI (converted)): 52.5 µM
- GI50 (SF-295): 18.2 µM
- TGI (SF-295; read-out: pTGI (converted)): 51.3 µM
- TGI (NCI-H522; read-out: pTGI (converted)): 70.8 µM
- TGI (OVCAR-8; read-out: pTGI (converted)): 67.6 µM
- TGI (HCT-116; read-out: pTGI (converted)): 40.7 µM
- GI50 (NCI/ADR-RES): 12.6 µM
- TGI (NCI/ADR-RES): > 100 µM
- GI50 [7]: 18.6 µM
- TGI ([7]; read-out: pTGI (converted)): 61.7 µM
- TGI (786-0; read-out: pTGI (converted)): 41.7 µM
- growth at 100 µM (MCF7): 55%
- TGI (A549; read-out: pTGI): > 100 µM
- growth at 100 µM (SF-268): 60%
- GI50 [3]: 10.7 µM
- TGI [3]: 33.9 µM
- GI50 (TK-10): 15.1 µM
- TGI (TK-10; read-out: pTGI (converted)): 33.1 µM
- GI50 [8]: 14.1 µM
- TGI ([8]; read-out: pTGI (converted)): 49 µM
- growth at 100 µM (NCI-H460): 11%
- TGI (U-251; read-out: pTGI (converted)): 20.4 µM
- TGI (ACHN; read-out: pTGI (converted)): 26.9 µM
